# Reference: the RNAGym collection of RNA variant scans (doi:10.1038/s41586-018-0170-7)
# B1: tRNA (parent)
# chain: GUUCCGUUGGCGUAAUGGUAACGCGUCUCCCUCCUAAGGAGAAGACUGCGGGUUCGAGUCCCGUACGGAACG
# Variants of: B1
# Assay: yeast fitness, log relative to wild type (ln ratio); higher = fitter; tRNA-Arg(CCU), competitive growth, 37 C, 1 M NaCl
# How it was run: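 Fitness is the natural log of each genotype's generations divided by the wild type's. Generations were derived as OD-scaled log2 output/input frequency from 125 bp paired-end Illumina counts, weighting replicates by inverse variance. Pools of the tRNA-Arg(CCU) variant library, on a HIS3 centromeric plasmid in BY4742 lacking the chromosomal gene, grew ~6.5 generations (~26.5 h) in SC-HIS 1M NaCl at 37 °C after 4 generations in SC-HIS at 30 °C.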
row,Variant,yeast fitness (ln)
1,C27U C66A A69G C71U,-0.184
2,A43C C46U C66A A70G C71U,-0.0713
3,A43C C46U C66U A69G A70G C71U,-0.158
4,C27U C46U A69G A70G,-0.0578
5,C27U C46U A69G A70U,-0.209
6,C66A A69G,-0.0295
7,A43C C46U C66U A70U C71U,-0.211
8,C27U C46U C71U,-0.028
9,A43C C46U A70U C71U,-0.131
10,C27U A43C C46U C66A,-0.0786
11,C27U A43C C46U C66U,-0.217
12,C27U C66A,-0.0595
13,C27U C66U,-0.134
14,C27U C66A A70G C71U,-0.194
15,C27U A43C C66A A70U,-0.0654
16,C27U A43C C66A A70G,-0.135
17,C27U A43C C46U C66A A69G C71U,-0.317
18,A43C C46U C66U A69G A70G,-0.117
19,A43C C46U C66U A69G A70U,-0.121
20,C66U A69G C71U,-0.166
21,C27U C46U A69G C71U,-0.0597
22,C66U A69G,-0.168
23,C71U,-0.00399

row,Variant,yeast fitness (ln)
1,C27U A69G,-0.0417
2,C27U C46U A70G,-0.029
3,C27U C46U A70U,-0.0227
4,C27U A43C C71U,-0.114
5,A43C C46U C66U A69G C71U,-0.273
6,A43C A69G A70U C71U,-0.337
7,C66U C71U,-0.173
8,A43C C46U C66U C71U,-0.115
9,C46U A69G A70U C71U,-0.138
10,C27U C46U C66U A69G,-0.521
11,C27U A43C C66U A69G A70G,-0.255
12,C27U A43C C66U A69G A70U,-0.361
13,C27U A43C C46U A69G A70U,-0.0621
14,C27U A43C C46U A69G A70G,-0.0876
15,C27U A43C C46U A70G,-0.0288
16,C27U A43C C46U A70U,-0.0673
17,C46U C66U A70G C71U,-0.0752
18,A43C A70G C71U,-0.164
19,C27U A43C C66A,-0.0618
20,C27U A43C C66U,-0.216
21,C27U C46U A69G A70U C71U,-0.248
22,A43C C46U A69G A70U C71U,-0.273
23,C46U C71U,-0.00784

row,Variant,yeast fitness (ln)
1,C27U C66U A69G A70G C71U,-0.262
2,C27U C66U C71U,-0.173
3,A43C C66U A69G,-0.174
4,C27U C66A A69G A70U C71U,-0.356
5,C66U A69G A70G C71U,-0.106
6,C27U A43C C46U A70U C71U,-0.093
7,C27U C46U A70G C71U,-0.256
8,C27U C66U A70U C71U,-0.276
9,C27U C66A A69G A70G C71U,-0.191
10,A69G A70U C71U,-0.162
11,C27U C71U,-0.0403
12,A43C C66U A69G A70U,-0.224
13,A43C C66U A69G A70G,-0.166
14,C46U C66U A70U C71U,-0.148
15,C66A A69G A70G C71U,-0.0757
16,C27U A70G,-0.037
17,C27U A70U,-0.042
18,C27U C46U C66U C71U,-0.376
19,C27U C66A A70U C71U,-0.182
20,C27U A43C C46U A69G,-0.0156
21,C27U A43C C66A A69G A70G,-0.181
22,C27U A43C C66A A69G A70U,-0.289
23,A69G A70U,-0.0431

row,Variant,yeast fitness (ln)
1,A69G A70G,-0.0138
2,C27U A43C C46U C66A A69G A70G,-0.0756
3,C27U A43C C46U C66A A69G A70U,-0.156
4,C27U C46U A70U C71U,-0.205
5,C27U A43C C66U A69G C71U,-0.344
6,C27U A69G C71U,-0.113
7,C27U C46U A69G A70G C71U,-0.298
8,C27U C46U C66A A70G,-0.0605
9,C27U C46U C66A A70U,-0.0577
10,A43C C66U A70U C71U,-0.358
11,A43C C46U A70G C71U,-0.168
12,C27U A43C C46U C66A A70U C71U,-0.301
13,C27U C66U A69G C71U,-0.313
14,C27U A43C C66U A70G C71U,-0.211
15,C27U A43C C46U A69G A70U C71U,-0.317
16,C46U C66U A69G A70U,-0.0707
17,C46U C66U A69G A70G,-0.216
18,C27U C46U C66A A70U C71U,-0.13
19,C27U A43C C46U,-0.00723
20,C27U A43C C66A A70U C71U,-0.347
21,A43C C66A A69G A70U C71U,-0.398
22,A43C C46U C66U,-0.0822
23,A43C C46U C66A,-0.0152

row,Variant,yeast fitness (ln)
1,C27U A69G A70G C71U,-0.223
2,C27U C46U C66U A70U,-0.0808
3,C27U C46U C66U A70G,-0.315
4,C46U A70U C71U,-0.129
5,A43C C46U A70U,-0.00645
6,A43C C46U A70G,-0.00498
7,C27U A70G C71U,-0.38
8,A43C C46U C66A A69G A70U,-0.0398
9,A43C C46U C66A A69G A70G,-0.0183
10,C27U C66A C71U,-0.117
11,C27U A43C C46U C66U A69G A70G C71U,-0.18
12,A43C C71U,-0.038
13,C66A A69G A70U C71U,-0.32
14,C27U C66U A70G,-0.116
15,C27U C66U A70U,-0.0893
16,C27U C46U C66U A70G C71U,-0.126
17,C27U C66U A69G A70U,-0.143
18,C27U C66U A69G A70G,-0.19
19,A43C C46U C66U A69G,-0.172
20,A43C C66A A69G A70G C71U,-0.159
21,C46U C66A,-0.0399
22,C46U C66U,-0.000909
23,A43C C46U C66U A70G,-0.0608

row,Variant,yeast fitness (ln)
1,A43C C46U C66U A70U,-0.0743
2,A43C C66A A70G,-0.0269
3,A43C C66A A70U,-0.0764
4,C46U C66U C71U,-0.0591
5,C27U C46U A69G,-0.0243
6,C27U C66U A70G C71U,-0.183
7,A69G A70G C71U,-0.222
8,C66A A70U,-0.00405
9,C66A A70G,-0.0114
10,C27U A43C C46U C66A A69G A70G C71U,-0.122
11,C27U C46U C66U A69G C71U,-0.286
12,C27U C46U C66U A70U C71U,-0.197
13,A43C A69G A70G,-0.0594
14,A43C A69G A70U,-0.0328
15,A43C C66U A69G C71U,-0.436
16,A43C,0.000879
17,C66U A70G C71U,-0.0554
18,C27U A43C A69G C71U,-0.44
19,C27U A43C C66U C71U,-0.269
20,A43C C46U C66A A70U C71U,-0.128
21,C46U A70G,-0.00475
